{"source": "ChEMBL document CHEMBL1765072", "about": "“Inhibition of amyloidogenesis by nonsteroidal anti-inflammatory drugs and their hybrid nitrates” (J Med Chem, 2011)", "key": {"[1]": {"assay": "Cytotoxicity against mouse RAW264.7 cells assessed as cell viability at 100 uM after 24 hrs by MTT assay relative to control", "assay_type": "cell-based", "details": "read-out: Activity", "outline": "(§1)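 RAW 264.7 cells given 0.5 mg/ml MTT in medium for 4 h, washed with PBS; formazan dissolved in DMSO, shaken 30 min, absorbance read at 570 nm against a 630 nm reference. Viability expressed relative to DMSO control.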"}, "[2]": {"test_system": "N2a", "assay": "Antiamyloidogenic activity in mouse N2A cells transfected with human APP Swedish mutant assessed as increase of amyloid beta (1 to 40) level at 100 uM after 24 hrs by ELISA", "assay_type": "functional, cell-based"}, "[3]": {"test_system": "RAW264.7", "assay": "Antiinflammatory activity against mouse RAW264.7 cells assessed as LPS-induced nitrate production at 100 uM treated 30 mins before LPS challenge measured after 24 hrs by Griess reagent method relative to control"}, "[4]": {"test_system": "N2a", "assay": "Antiamyloidogenic activity in mouse N2A cells transfected with human APP Swedish mutant assessed as increase of amyloid beta (1 to 42) level at 100 uM after 24 hrs by ELISA", "assay_type": "functional, cell-based"}, "[5]": {"test_system": "N2a", "assay": "Antiamyloidogenic activity in mouse N2A cells transfected with human APP Swedish mutant assessed as increase of amyloid beta (1 to 42)/(1 to 40) ratio at 100 uM after 24 hrs by ELISA", "assay_type": "functional, cell-based"}, "[6]": {"test_system": "N2a", "assay": "Antiamyloidogenic activity in mouse N2A cells transfected with human APP Swedish mutant assessed as amyloid beta (1 to 42) level at 1 uM after 24 hrs by ELISA relative to control"}, "[7]": {"test_system": "RAW264.7", "assay": "Antiinflammatory activity against mouse RAW264.7 cells assessed as LPS-induced nitrate production at 10 uM treated 30 mins before LPS challenge measured after 24 hrs by Griess reagent method relative to control"}, "[8]": {"test_system": "N2a", "assay": "Antiamyloidogenic activity in mouse N2A cells assessed as degradation of amyloid beta (1 to 42) level at 10 uM treated 24 hrs before amyloid beta (1 to 42) challenge measured after 8 hrs by MALDI/TOF analysis", "assay_type": "functional, cell-based", "outline": "(§2)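 Wild-type N2a cells in DMEM with 0.2 % FBS, drug-treated after PBS wash; conditioned media collected (18 h per methods, 24 h per text), NaN₃ added, centrifuged, then mixed with Aβ1–40 + Aβ1–42 and incubated 8 h at 37 °C. Cell-free media served as control. Aβ measured by 4G8/6E10 immunoprecipitation and MALDI-TOF, normalized to Aβ1–43 spike and to media control; mean and s.d.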"}, "[9]": {"assay": "Cytotoxicity against mouse RAW264.7 cells assessed as cell viability at 10 uM after 24 hrs by MTT assay relative to control", "assay_type": "cell-based", "details": "read-out: Activity", "outline": "as §1"}, "[10]": {"test_system": "N2a", "assay": "Antiamyloidogenic activity in mouse N2A cells assessed as reduction of amyloid beta (1 to 42)/(1 to 40) ratio at 10 uM treated 24 hrs before amyloid beta (1 to 42)/(1 to 40) challenge measured after 8 hrs by MALDI/TOF analysis", "assay_type": "functional, cell-based", "outline": "as §2"}, "[11]": {"test_system": "N2a", "assay": "Antiamyloidogenic activity in mouse N2A cells assessed as degradation of amyloid beta (1 to 40) level at 10 uM treated 24 hrs before amyloid beta (1 to 40) challenge measured after 8 hrs by MALDI/TOF analysis", "assay_type": "functional, cell-based", "outline": "as §2"}, "[12]": {"assay": "Ratio of drug level in brain to plasma in C57BL/6 mouse at 10 mg/kg, ip after 120 mins", "assay_type": "ADME, organism-based", "parameters": "dose 10 mg/kg, route intraperitoneal", "details": "read-out: BPR", "outline": "(§3)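 Male C57BL/6 mice (25 g) dosed i.p. with 10 mg/kg in DMSO/H₂O 1:1, sacrificed at 30 or 120 min. Brain extracted by methanol homogenization and plasma by acetonitrile, then C18 LC-MS/MS with MRM m/z 361→200 in positive mode. Quantified against a 4–500 ng/mL standard curve; N=4, mean and s.e.m.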"}, "[13]": {"assay": "Ratio of drug level in brain to plasma in C57BL/6 mouse at 10 mg/kg, ip after 30 mins", "assay_type": "ADME, organism-based", "parameters": "dose 10 mg/kg, route intraperitoneal", "details": "read-out: BPR", "outline": "as §3"}, "[14]": {"test_system": "N2a (Mus musculus)", "assay": "Cytotoxicity against mouse N2a/APPsw cells assessed as cell viability at 1 uM after 24 hrs by MTT assay relative to control"}, "[15]": {"test_system": "N2a", "assay": "Antiamyloidogenic activity in mouse N2A cells assessed as reduction of amyloid beta (1 to 42)/(1 to 40) ratio at 100 uM treated 24 hrs before amyloid beta (1 to 42)/(1 to 40) challenge measured after 8 hrs by MALDI/TOF analysis", "assay_type": "functional, cell-based", "outline": "(§4)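 Wild-type N2a cells were plated at 100 × 10⁴ cells/well, PBS-washed, and drug-treated in DMEM with 0.2 % FBS. Conditioned medium was collected after 24 h per the legend (18 h per the methods), given NaN₃, spun at 10,000 g, added to an Aβ1–40 + Aβ1–42 mixture, and incubated 8 h at 37 °C. Samples were then given protease inhibitors, spiked with Aβ1–43, and analysed by 4G8/6E10 IP-MALDI-TOF. Values were normalised to cell-free media control; mean and s.d.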"}, "[16]": {"test_system": "N2a", "assay": "Antiamyloidogenic activity in mouse N2A cells assessed as degradation of amyloid beta (1 to 42) level at 100 uM treated 24 hrs before amyloid beta (1 to 42) challenge measured after 8 hrs by MALDI/TOF analysis", "assay_type": "functional, cell-based", "outline": "as §4"}, "[17]": {"test_system": "N2a", "assay": "Antiamyloidogenic activity in mouse N2A cells transfected with human APP Swedish mutant assessed as reduction of amyloid beta (1 to 42) level at 100 uM after 24 hrs by ELISA", "assay_type": "functional, cell-based"}, "[18]": {"test_system": "N2a", "assay": "Antiamyloidogenic activity in mouse N2A cells transfected with human APP Swedish mutant assessed as increase of amyloid beta (1 to 37) level at 100 uM after 24 hrs by ELISA", "assay_type": "functional, cell-based"}, "[19]": {"test_system": "N2a", "assay": "Antiamyloidogenic activity in mouse N2A cells assessed as degradation of amyloid beta (1 to 40) level at 100 uM treated 24 hrs before amyloid beta (1 to 40) challenge measured after 8 hrs by MALDI/TOF analysis", "assay_type": "functional, cell-based", "outline": "as §4"}, "[20]": {"test_system": "N2a", "assay": "Antiamyloidogenic activity in mouse N2A cells transfected with human APP Swedish mutant assessed as reduction of amyloid beta (1 to 42) level at 0.5 uM after 24 hrs by ELISA", "assay_type": "functional, cell-based", "outline": "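N2a/APPsw cells (25 × 10⁴/well, plated 24 h prior) washed with PBS and treated with drug in DMEM with 0.2 % FBS for 24 h. Supernatant got NaN₃ (0.01 % final) and protease inhibitors, was centrifuged, and Aβ1–42 was measured by human sandwich ELISA. Values normalized to DMSO vehicle; mean and s.e.m., at least 4 experiments on separate passages.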"}, "[21]": {"test_system": "N2a", "assay": "Antiamyloidogenic activity in mouse N2A cells transfected with human APP Swedish mutant assessed as effect on amyloid beta (1 to 37) level at 200 uM after 24 hrs by ELISA", "assay_type": "functional, cell-based"}, "[22]": {"test_system": "N2a", "assay": "Antiamyloidogenic activity in mouse N2A cells transfected with human APP Swedish mutant assessed as increase of amyloid beta (1 to 42)/(1 to 40) ratio at 200 uM after 24 hrs by ELISA", "assay_type": "functional, cell-based"}, "[23]": {"test_system": "N2a", "assay": "Antiamyloidogenic activity in mouse N2A cells transfected with human APP Swedish mutant assessed as increase of amyloid beta (1 to 42) level at 200 uM after 24 hrs by ELISA", "assay_type": "functional, cell-based"}, "[24]": {"test_system": "N2a", "assay": "Antiamyloidogenic activity in mouse N2A cells transfected with human APP Swedish mutant assessed as increase of amyloid beta (1 to 42) level at 200 uM after 24 hrs by ELISA relative to control", "assay_type": "functional"}, "[25]": {"test_system": "N2a", "assay": "Antiamyloidogenic activity in mouse N2A cells transfected with human APP Swedish mutant assessed as increase of amyloid beta (1 to 40) level at 200 uM after 24 hrs by ELISA", "assay_type": "functional, cell-based"}, "[26]": {"test_system": "N2a", "assay": "Antiamyloidogenic activity in mouse N2A cells transfected with human APP Swedish mutant assessed as effect on amyloid beta (1 to 38) level at 200 uM after 24 hrs by ELISA", "assay_type": "functional, cell-based"}}, "note": "Calls of active or inactive are those of the source. No cut-off for these calls is given here."}
{"smiles": "O=C(OCCBr)C1(c2ccc(-c3ccc(Cl)c(Cl)c3)c(F)c2)CC1", "values": [{"measurement": "viability at 24 h, 100 µM", "setting": "[1]", "result": 114, "unit": "%"}, {"measurement": "Activity", "setting": "[2]", "result": "Active"}, {"measurement": "level, % of control at 100 µM", "setting": "[3]", "result": 27.8, "unit": "%"}, {"measurement": "Activity", "setting": "[4]", "result": "Active"}, {"measurement": "Activity", "setting": "[5]", "result": "Active"}]}
{"smiles": "CSc1ccc(/C=C2/C=C(CC(=O)O)c3cc(F)ccc32)cc1", "values": [{"measurement": "level, % of control at 1 µM", "setting": "[6]", "result": 80.8, "unit": "%"}, {"measurement": "level, % of control at 10 µM", "setting": "[7]", "result": 47.5, "unit": "%"}, {"measurement": "Activity", "setting": "[8]", "result": "Active"}, {"measurement": "viability at 24 h, 10 µM", "setting": "[9]", "result": 100, "unit": "%"}, {"measurement": "Activity", "setting": "[10]", "result": "Active"}, {"measurement": "Activity", "setting": "[11]", "result": "Active"}]}
{"smiles": "CC(C(=O)NCCCCO[N+](=O)[O-])c1ccc(-c2ccccc2)c(F)c1", "note": "(configuration not stated)", "values": [{"measurement": "Kp at 2 h", "setting": "[12]", "result": 13}, {"measurement": "Kp at 0.5 h", "setting": "[13]", "result": 37}]}
{"smiles": "O=C(O)C1(c2ccc(-c3ccccc3)c(F)c2)CC1", "values": [{"measurement": "level, % of control at 1 µM", "setting": "[6]", "result": 69.5, "unit": "%"}, {"measurement": "viability at 24 h, 100 µM", "setting": "[1]", "result": 101, "unit": "%"}, {"measurement": "viability at 24 h, 1 µM", "setting": "[14]", "result": 103, "unit": "%"}, {"measurement": "level, % of control at 100 µM", "setting": "[3]", "result": 60.7, "unit": "%"}]}
{"smiles": "CC(C(=O)O)c1ccc(-c2ccccc2)c(F)c1", "note": "(configuration not stated) [FLURBIPROFEN]", "values": [{"measurement": "level, % of control at 1 µM", "setting": "[6]", "result": 86.6, "unit": "%"}, {"measurement": "viability at 24 h, 100 µM", "setting": "[1]", "result": 10.9, "unit": "%"}, {"measurement": "Activity", "setting": "[15]", "result": "Active"}, {"measurement": "level, % of control at 10 µM", "setting": "[7]", "result": 80.7, "unit": "%"}, {"measurement": "level, % of control at 100 µM", "setting": "[3]", "result": 69.1, "unit": "%"}, {"measurement": "Activity", "setting": "[16]", "result": "Active"}, {"measurement": "inhibition", "setting": "[17]", "result": "Active"}, {"measurement": "Activity", "setting": "[18]", "result": "Active"}, {"measurement": "Activity", "setting": "[19]", "result": "Active"}]}
{"smiles": "O=C(OCCO[N+](=O)[O-])C1(c2ccc(-c3ccccc3)c(F)c2)CC1", "values": [{"measurement": "viability at 24 h, 100 µM", "setting": "[1]", "result": 113, "unit": "%"}, {"measurement": "level, % of control at 100 µM", "setting": "[3]", "result": 47.3, "unit": "%"}, {"measurement": "inhibition", "setting": "[20]", "result": "Active"}]}
{"smiles": "O=C(OCCBr)C1(c2ccc(-c3ccccc3)c(F)c2)CC1", "values": [{"measurement": "viability at 24 h, 100 µM", "setting": "[1]", "result": 109, "unit": "%"}, {"measurement": "level, % of control at 100 µM", "setting": "[3]", "result": 18.9, "unit": "%"}]}
{"smiles": "CC(C)OC(=O)C(C)(C)Oc1ccc(C(=O)c2ccc(Cl)cc2)cc1", "note": "[FENOFIBRATE]", "values": [{"measurement": "Activity", "setting": "[21]", "result": "Active"}, {"measurement": "Activity", "setting": "[22]", "result": "Active"}, {"measurement": "Activity", "setting": "[23]", "result": "Active"}, {"measurement": "fold change (FC)", "setting": "[24]", "result": 3}, {"measurement": "Activity", "setting": "[25]", "result": "Active"}, {"measurement": "Activity", "setting": "[26]", "result": "Active"}]}
